Read-outs that look alike come from different tables or passages of the source.
What was measured:
[1] = tested on: CoCA; format: physicochemical, bovine; settings: calculated from first addition (3.75 μM MBP) to 38 μM CoCA; thione coordinated
Procedure, shortened: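 UV-vis titration of 38 μM CoCA with MBP in 50 mM phosphate, pH 7.5. ΔA of protonated and deprotonated bands converted to concentrations using the εOH–εO− difference, then to mole fractions vs MBP added. Effective pKa calculated from the first addition (3.75 μM), […]. Shift expressed relative to the free-MBP hydroxyl pKa.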

[2] = MBP hydroxyl pKa from pH-dependent optical spectra; format: physicochemical
[3] = target: ZnCA; settings: with ZnCA; ref 7 (Martin, et al); cited from earlier work
[4] = solution of the free MBP, pH varied (UV-vis optical spectra)

| SMILES | effective pKa [1] | pKa [2] | pKa [2, 4] | Ki [3] | deprotonated form present at physiological pH ([2]; expected from pKa) |
| --- | --- | --- | --- | --- | --- |
| Oc1coccc1=S [TPMA, 3-hydroxy-4H-pyran-4-thione] | 8.4 | 9.5 | ~9.5 | 1100 µM |  |
| Cc1occc(=S)c1O [TM, 3-hydroxy-2-methyl-4H-pyran-4-thione] | 8.3 | 9 | ~9 | 1400 µM |  |
| Cc1cc(=S)c(O)co1 [ATM, 5-hydroxy-2-methyl-4H-pyran-4-thione] | 7.6 | 8.3 | ~8.3 | 650 µM | ~ 15% |

Source: article PMC6489498 (Inorganic chemistry, 2017)
